RGS4 pot = RGS4 potentiators or activators, primary screen, cell-based, HEK293 M3R inducible RGS4, calcium flux. 310,000 compounds, 0.92% hits. carbachol calcium flux Fluo4; stronger effect = lower value. AID 463111, 2010. B-score at 10 µM;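 active = B-score of the integrated calcium signal more than 4 SD below the library mean, with starting fluorescence not abnormally high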;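 also: negative B-score means reduced calcium response which marks RGS4 activation or potentiation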
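Material: M3R-expressing HEK293 line, RGS4 induced by doxycycline | Schedule: Overnight RGS4 induction, 30 min dye load 37 °C, 20 min compound RT | Measured by: Fluo4 fluorescence kinetic imaging of calcium | Read-out: Integrated calcium ratio converted to B score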
MrgX1 antag = antagonists of human MrgX1 receptor, primary screen, HEK293 cells, Fluo-4 calcium flux; BAM8-22 antagonism; stronger effect = lower value; B-score at 10 µM; 310,000 compounds, 1.3% hits; Mas-related G-protein coupled receptor member X1 (Homo sapiens), Q96LB2;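 active = calcium-response B-score plate-corrected more than 3 library SD below zero, starting fluorescence within 5 deviations, no agonist response on first addition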;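 also: peak minus trough fluorescence over baseline after final BAM8-22 challenge near maximal dose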
Target sequence (Q96LB2 whole entry, looked up): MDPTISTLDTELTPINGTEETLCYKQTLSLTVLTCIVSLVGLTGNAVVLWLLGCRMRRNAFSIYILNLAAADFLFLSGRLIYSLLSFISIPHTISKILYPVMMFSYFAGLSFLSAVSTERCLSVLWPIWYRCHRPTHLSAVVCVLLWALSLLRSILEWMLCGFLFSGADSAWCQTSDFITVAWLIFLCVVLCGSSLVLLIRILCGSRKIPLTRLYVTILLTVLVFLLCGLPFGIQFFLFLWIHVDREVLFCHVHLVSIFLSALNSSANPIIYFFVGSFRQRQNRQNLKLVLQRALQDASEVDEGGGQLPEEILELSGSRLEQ
MrgX1 ag = agonists of human MrgX1 receptor, primary screen, HEK293 cells, Fluo-4 calcium flux; AID 588627, 2011; B-score at 10 µM; Mas-related G-protein coupled receptor member X1 (Homo sapiens), Q96LB2; 310,000 compounds, 0.44% hits; Fluo-4 calcium fluorescence, agonist mode; stronger effect = higher value;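 active = calcium response B-score plate-corrected fluorescence ratio at least 3 library SD, with starting fluorescence B-score inside 5 SD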
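Assay system: MrgX1-expressing HEK293 cells / Amount: fifteen thousand cells per well / Doses: test compound in the initial addition of three / Timing: cells plated overnight, dye loaded 0.5 h 37 °C, 0.5 h room temperature / Technique: kinetic calcium dye fluorescence, Fluo-4 NW / Control set: positive and negative controls per plate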
MrgX1 PAM = positive allosteric modulators of MrgX1, primary screen, HEK293 cells, Fluo-4 calcium flux; Mas-related G-protein coupled receptor member X1 (Homo sapiens), Q96LB2; FDSS; stronger effect = higher value; B-score at 10 µM; 310,000 compounds, 0.63% hits; AID 588675, 2011;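 active = plate-corrected calcium response at least 3 library SD above typical, normal starting fluorescence, not activating the receptor alone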;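 also: compound read alongside a low EC10 to EC30 dose of BAM8-22 agonist; peak minus trough fluorescence over baseline measured at the second addition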
RGS4 block = RGS4 inhibitors, primary screen, cell-based, HEK293 M3R inducible RGS4, calcium flux | Regulator of G-protein signaling 4 (Homo sapiens), P49798 | Fluo-4 calcium flux; stronger effect = higher value; triggered by carbachol at its EC20 | B-score at 10 µM | 310,000 compounds, 0.45% hits | AID 463165, 2010;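 active = B-score, a plate-corrected calcium signal, over three deviations above library mean, with baseline fluorescence within five deviations of library mean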;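 also: RGS4 expression induced by doxycycline in cells with stable M3 receptor; B-score is computed from the integrated fluorescence ratio over baseline after carbachol; higher B-score means a larger calcium signal and so more RGS4 inhibition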
Target sequence (P49798 whole entry, looked up): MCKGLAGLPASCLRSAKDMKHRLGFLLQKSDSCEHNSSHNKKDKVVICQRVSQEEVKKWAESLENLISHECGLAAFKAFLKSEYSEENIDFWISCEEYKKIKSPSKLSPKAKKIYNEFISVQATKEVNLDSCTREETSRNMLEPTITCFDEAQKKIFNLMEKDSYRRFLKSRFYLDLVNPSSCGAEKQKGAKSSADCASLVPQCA
RGS4 inh valid = enhanced carbachol calcium response, M3R/RGS4 cells, RGS4 inhibitor project, cell-based, validation screen, HEK293 M3R/RGS4, calcium flux; shares compounds with RGS4 block; carbachol calcium Fluo-4 fluorescence; carbachol added at its EC20; 0 = buffer wells, 100 = carbachol control; calcium response, % at 10 µM; 1,700 compounds, 65% hits; AID 492999, 2010;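 active = duplicate-averaged calcium response above the buffer-only control mean plus 5 SD of those controls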;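 also: integrated fluorescence ratio F max minus min over baseline F0; higher response in RGS4-induced cells means RGS4 inhibition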
RGS4 uninduced = carbachol calcium response in non-induced M3R cells, confirmation, counter-screen for RGS4 inhibitor project, cell-based, HEK293 M3R | AID 493000, 2010 | shares compounds with RGS4 block | carbachol calcium Fluo-4; submaximal (EC20) carbachol stimulus; buffer wells 0%, carbachol control wells 100% | 1,900 compounds, 20% hits | activity (percent), % at 10 µM; call rule not given here;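 also: RGS4 induction absent so cells express M3R without RGS4; higher means more calcium signal and flags a non-specific hit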
M3R basal Ca ctr = second RGS4 inhibitor counter-screen in uninduced cells lacking carbachol; shares compounds with RGS4 block; HEK293 M3R/RGS4 non-induced, Fluo-4 calcium, no carbachol; normalised: buffer wells 0%, carbachol wells 100%; calcium response (agonist-mode artifact), % at 10 µM; 1,900 compounds, 22% hits;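 active = duplicate-averaged calcium rise in uninduced cells above buffer wells' mean plus 5 SD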
The depositor's hits bear a star. Only some compounds are listed: those with a hit (about 3.5% of all), similar ones and a draw of the others.

O=C(CC1Nc2cccc3cccc(c23)NC1=O)Nc1ccccc1 (centres undefined) was read as RGS4 pot inactive, MrgX1 antag inactive, MrgX1 ag inactive, MrgX1 PAM inactive, RGS4 block inactive, RGS4 uninduced inactive and M3R basal Ca ctr inactive.
Screening CCC(=O)Nc1cccc(C(=O)N(Cc2ccccc2)Cc2ccccc2)c1 returned RGS4 pot inactive, MrgX1 antag inactive, MrgX1 ag inactive, MrgX1 PAM inactive and RGS4 block inactive.
For COc1ccc(N2CCN(C(=O)C3CCN(C(=O)c4ccc([N+](=O)[O-])cc4)CC3)CC2)cc1 the results were RGS4 pot inactive, MrgX1 antag inactive, MrgX1 ag inactive, MrgX1 PAM inactive and RGS4 block inactive.
`COc1ccc(C(=O)NCCN2C(=O)S/C(=C\c3cccnc3)C2=O)cc1[N+](=O)[O-]` gave RGS4 pot inactive, MrgX1 antag inactive, MrgX1 ag inactive, MrgX1 PAM inactive, RGS4 block inactive, RGS4 inh valid inactive, RGS4 uninduced inactive and M3R basal Ca ctr inactive.
COc1cccc(-c2nc3c(c(=O)[nH]c(=O)n3Cc3ccccc3)n2CCO)c1OC(F)F was read as RGS4 pot inactive, MrgX1 antag inactive, MrgX1 ag inactive, MrgX1 PAM inactive and RGS4 block inactive.
`CCc1cccc2c(C(=O)CN3C(=O)NC(C)(c4cccc5ccccc45)C3=O)c[nH]c12` (centres undefined) gave RGS4 pot inactive, MrgX1 antag inactive, MrgX1 ag inactive, MrgX1 PAM inactive, RGS4 block 10.9*, RGS4 inh valid inactive, RGS4 uninduced inactive and M3R basal Ca ctr inactive.
Screening Oc1ccc(/C=N/Nc2ccc(C(F)(F)F)cn2)cc1 returned RGS4 pot inactive, MrgX1 antag inactive, MrgX1 ag inactive, MrgX1 PAM inactive, RGS4 block inactive, RGS4 uninduced inactive and M3R basal Ca ctr inactive.
`COc1cc(/C=C2/C(=O)NN(c3ccccc3)C2=O)cc(Br)c1O` gave RGS4 pot inactive, MrgX1 antag inactive, MrgX1 ag 31.3*, MrgX1 PAM inactive, RGS4 block 5.72*, RGS4 inh valid 5.5%*, RGS4 uninduced inactive and M3R basal Ca ctr inactive.
For CSc1ccc(S(=O)(=O)Nc2ccc(S(=O)(=O)Nc3ccc(C)cc3)cc2)cc1 the results were RGS4 pot inactive, MrgX1 antag inactive, MrgX1 ag inactive, MrgX1 PAM inactive, RGS4 block 5.04*, RGS4 inh valid 28.0%*, RGS4 uninduced inactive and M3R basal Ca ctr inactive.
For Fc1ccc(-c2[nH]ncc2CN2CCN(c3ccc(F)cc3)CC2)cc1 the results were RGS4 pot inactive, MrgX1 antag inactive, MrgX1 ag inactive, MrgX1 PAM inactive, RGS4 block 6.89*, RGS4 inh valid 22.0%*, RGS4 uninduced 49.5%* and M3R basal Ca ctr inactive.
Cc1cc(C)c2c(CN3CCN(Cc4ccccc4)CC3)cc(=O)oc2c1 was read as RGS4 pot inactive, MrgX1 antag inactive, MrgX1 ag inactive, MrgX1 PAM inactive and RGS4 block inactive.
For COc1cccc(NC(=O)C2CCN(C(=O)NC3CCCCC3)CC2)c1 the results were RGS4 pot inactive, MrgX1 antag inactive, MrgX1 ag inactive, MrgX1 PAM inactive and RGS4 block inactive.
`COCCNC(=S)N(CCc1c(C)[nH]c2ccc(Cl)cc12)Cc1cccs1` gave RGS4 pot inactive, MrgX1 antag inactive, MrgX1 ag inactive, MrgX1 PAM inactive, RGS4 block 5.03*, RGS4 inh valid 6.0%*, RGS4 uninduced inactive and M3R basal Ca ctr inactive.
Screening Cc1ccc2c(C)c(C(=O)NCCN3CCOC3=O)oc2c1C returned RGS4 pot inactive, MrgX1 antag inactive, MrgX1 ag inactive, MrgX1 PAM inactive and RGS4 block inactive.
For CCOC(=O)COc1ccccc1/C=C\[N+](=O)[O-] the results were RGS4 pot inactive, MrgX1 antag inactive, MrgX1 ag inactive, MrgX1 PAM inactive, RGS4 block 19.1*, RGS4 inh valid 69.5%*, RGS4 uninduced inactive and M3R basal Ca ctr 11.0%*.
O=C1CC(N2CCN(c3ccccc3)CC2)C(=O)N1c1cccc(Br)c1 (centres undefined) was read as RGS4 pot inactive, MrgX1 antag inactive, MrgX1 ag inactive, MrgX1 PAM inactive and RGS4 block inactive.
Screening COc1ccc(CCNC(=O)CC2COc3ccccc3O2)cc1OC (centres undefined) returned RGS4 pot inactive, MrgX1 antag inactive, MrgX1 ag inactive, MrgX1 PAM inactive, RGS4 block 13.3*, RGS4 inh valid inactive, RGS4 uninduced inactive and M3R basal Ca ctr inactive.
CC1Cc2ccccc2N1C(=O)c1ccc(N2CCCC2)c([N+](=O)[O-])c1 (centres undefined) was read as RGS4 pot inactive, MrgX1 antag inactive, MrgX1 ag inactive, MrgX1 PAM inactive and RGS4 block inactive.
Screening CCSc1nnc(NC(=O)COc2ccccc2)s1 returned RGS4 pot inactive, MrgX1 antag inactive, MrgX1 ag inactive, MrgX1 PAM inactive and RGS4 block inactive.
CCc1nc2ccc(C(=O)N3CCN(c4ccccc4)CC3)cc2nc1CC was read as RGS4 pot inactive, MrgX1 antag inactive, MrgX1 ag inactive, MrgX1 PAM inactive and RGS4 block inactive.
c1ccc(-c2csc(Nc3ccccn3)n2)cc1 was read as RGS4 pot inactive, MrgX1 antag inactive, MrgX1 ag inactive, MrgX1 PAM inactive, RGS4 block inactive, RGS4 inh valid inactive, RGS4 uninduced inactive and M3R basal Ca ctr inactive.
`COc1ccc(C2C(C#N)=C(N)Oc3cc(O)ccc32)cc1OC` (centres undefined) gave RGS4 pot inactive, MrgX1 antag inactive, MrgX1 ag inactive, MrgX1 PAM inactive, RGS4 block inactive, RGS4 uninduced inactive and M3R basal Ca ctr inactive.
`O=C(O)c1ccc(/C=C/C(=O)c2ccc3c(c2)OCCCO3)cc1` gave RGS4 pot inactive, MrgX1 antag inactive, MrgX1 ag inactive, MrgX1 PAM inactive, RGS4 block 14.1*, RGS4 inh valid 47.0%*, RGS4 uninduced inactive and M3R basal Ca ctr inactive.
